{
  "source": "ChEMBL document CHEMBL4251636",
  "about": "“Design, synthesis and biological evaluations of novel pyridone-thiazole hybrid molecules as antitumor agents” (Eur J Med Chem, 2018)",
  "key": {"HCT-116 [1]": {"system": "HCT-116", "assay": "Antiproliferative activity against human HCT116 cells after 72 hrs by MTT assay", "format": "functional, cell-based", "settings": "HCT-116, 72 h", "procedure,_shortened": "(§1)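 Cells grown to log phase in RPMI 1640 with 10% FBS, seeded at 2×10^4 cells/mL and incubated 24 h at 37 °C, 5% CO2. Compounds added, then 72 h at 37 °C. MTT (5 mg/mL stock) for 4 h, formazan dissolved in DMSO, absorbance read at 570 nm. Triplicate wells per concentration, three independent experiments. IC50 is the concentration giving 50% growth inhibition versus untreated control, reported as mean ± S.E.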"}, "MGC-803 [2]": {"system": "MGC-803", "assay": "Antiproliferative activity against human MGC803 cells after 72 hrs by MTT assay", "format": "functional, cell-based", "settings": "MGC-803, 72 h", "procedure,_shortened": "as §1"}, "Huh-7": {"system": "Huh-7", "assay": "Antiproliferative activity against human HuH7 cells after 72 hrs by MTT assay", "format": "functional, cell-based", "settings": "Huh-7, 72 h", "procedure,_shortened": "as §1"}, "MGC-803 [3]": {"system": "MGC-803", "assay": "Potency index, ratio of 5-Fluorouracil IC50 to compound IC50 for antiproliferative activity against human MGC803 cells", "format": "functional"}, "HCT-116 [4]": {"system": "HCT-116", "assay": "Potency index, ratio of 5-Fluorouracil IC50 to compound IC50 for antiproliferative activity against human HCT116 cells", "format": "functional"}},
  "data": [
    {"smiles": "CC(=O)c1sc(N/N=C2/C=C(Nc3ccc(C)cc3)C(Nc3ccc(C)cc3)=NC2=O)nc1C", "values": [
      {"measurement": "IC50", "setting": "HCT-116 [1]", "value": 52.7, "unit": "µM"},
      {"measurement": "IC50", "setting": "MGC-803 [2]", "value": 75.5, "unit": "µM"},
      {"measurement": "IC50", "setting": "Huh-7", "value": 72, "unit": "µM"}
    ]},
    {"smiles": "CC(=O)c1sc(N/N=C2/C=C(Nc3ccc(Br)cc3)C(Nc3ccc(Br)cc3)=NC2=O)nc1C", "values": [
      {"measurement": "IC50", "setting": "HCT-116 [1]", "value": 13.2, "unit": "µM"},
      {"measurement": "IC50", "setting": "MGC-803 [2]", "value": 9.12, "unit": "µM"},
      {"measurement": "IC50", "setting": "Huh-7", "value": 17.9, "unit": "µM"}
    ]},
    {"smiles": "CC(=O)c1sc(N/N=C2/C=C(Nc3cccc(Cl)c3)C(Nc3cccc(Cl)c3)=NC2=O)nc1C", "values": [
      {"measurement": "IC50", "setting": "HCT-116 [1]", "value": 10.6, "unit": "µM"},
      {"measurement": "IC50", "setting": "MGC-803 [2]", "value": 5.18, "unit": "µM"},
      {"measurement": "IC50", "setting": "Huh-7", "value": "> 128", "unit": "µM"}
    ]},
    {"smiles": "CC(=O)c1sc(N/N=C2/C=C(Nc3ccccc3Cl)C(Nc3ccccc3Cl)=NC2=O)nc1C", "values": [
      {"measurement": "IC50", "setting": "HCT-116 [1]", "value": 8.17, "unit": "µM"},
      {"measurement": "IC50", "setting": "MGC-803 [2]", "value": 3.15, "unit": "µM"},
      {"measurement": "IC50", "setting": "Huh-7", "value": 21.5, "unit": "µM"},
      {"measurement": "Ratio IC50", "setting": "MGC-803 [3]", "value": 8.1},
      {"measurement": "Ratio IC50", "setting": "HCT-116 [4]", "value": 1.4}
    ]},
    {"smiles": "COc1cccc(NC2=C/C(=N/Nc3nc(C)c(C(C)=O)s3)C(=O)N=C2Nc2cccc(OC)c2)c1", "values": [
      {"measurement": "IC50", "setting": "HCT-116 [1]", "value": "> 128", "unit": "µM"},
      {"measurement": "IC50", "setting": "MGC-803 [2]", "value": "> 128", "unit": "µM"},
      {"measurement": "IC50", "setting": "Huh-7", "value": "> 128", "unit": "µM"}
    ]},
    {"smiles": "CC(=O)c1sc(N/N=C2/C=C(Nc3ccccc3)C(Nc3ccccc3)=NC2=O)nc1C", "values": [
      {"measurement": "IC50", "setting": "HCT-116 [1]", "value": 25.3, "unit": "µM"},
      {"measurement": "IC50", "setting": "MGC-803 [2]", "value": 13.5, "unit": "µM"},
      {"measurement": "IC50", "setting": "Huh-7", "value": 19.1, "unit": "µM"}
    ]},
    {"smiles": "COc1ccc(NC2=C/C(=N/Nc3nc(C)c(C(C)=O)s3)C(=O)N=C2Nc2ccc(OC)cc2)cc1", "values": [
      {"measurement": "IC50", "setting": "HCT-116 [1]", "value": "> 128", "unit": "µM"},
      {"measurement": "IC50", "setting": "MGC-803 [2]", "value": 82.6, "unit": "µM"},
      {"measurement": "IC50", "setting": "Huh-7", "value": "> 128", "unit": "µM"}
    ]},
    {"smiles": "CC(=O)c1sc(N/N=C2/C=C(Nc3cccc(Br)c3)C(Nc3cccc(Br)c3)=NC2=O)nc1C", "values": [
      {"measurement": "IC50", "setting": "HCT-116 [1]", "value": 22.2, "unit": "µM"},
      {"measurement": "IC50", "setting": "MGC-803 [2]", "value": 21.6, "unit": "µM"},
      {"measurement": "IC50", "setting": "Huh-7", "value": "> 128", "unit": "µM"}
    ]},
    {"smiles": "CC(=O)c1sc(N/N=C2/C=C(Nc3ccccc3C)C(Nc3ccccc3C)=NC2=O)nc1C", "values": [
      {"measurement": "IC50", "setting": "HCT-116 [1]", "value": "> 128", "unit": "µM"},
      {"measurement": "IC50", "setting": "MGC-803 [2]", "value": 45, "unit": "µM"},
      {"measurement": "IC50", "setting": "Huh-7", "value": "> 128", "unit": "µM"}
    ]},
    {"smiles": "COc1ccccc1NC1=C/C(=N/Nc2nc(C)c(C(C)=O)s2)C(=O)N=C1Nc1ccccc1OC", "values": [
      {"measurement": "IC50", "setting": "HCT-116 [1]", "value": 85.4, "unit": "µM"},
      {"measurement": "IC50", "setting": "MGC-803 [2]", "value": 51.1, "unit": "µM"},
      {"measurement": "IC50", "setting": "Huh-7", "value": 20.6, "unit": "µM"}
    ]},
    {"smiles": "CC(=O)c1sc(N/N=C2/C=C(Nc3ccc(Cl)cc3)C(Nc3ccc(Cl)cc3)=NC2=O)nc1C", "values": [
      {"measurement": "IC50", "setting": "HCT-116 [1]", "value": 8.28, "unit": "µM"},
      {"measurement": "IC50", "setting": "MGC-803 [2]", "value": 8.56, "unit": "µM"},
      {"measurement": "IC50", "setting": "Huh-7", "value": "> 128", "unit": "µM"}
    ]},
    {"smiles": "CC(=O)c1sc(N/N=C2/C=C(Nc3cccc(F)c3)C(Nc3cccc(F)c3)=NC2=O)nc1C", "values": [
      {"measurement": "IC50", "setting": "HCT-116 [1]", "value": 22.8, "unit": "µM"},
      {"measurement": "IC50", "setting": "MGC-803 [2]", "value": 21.4, "unit": "µM"},
      {"measurement": "IC50", "setting": "Huh-7", "value": 58.8, "unit": "µM"}
    ]},
    {"smiles": "CC(=O)c1sc(N/N=C2/C=C(Nc3cccc(C)c3)C(Nc3cccc(C)c3)=NC2=O)nc1C", "values": [
      {"measurement": "IC50", "setting": "HCT-116 [1]", "value": "> 128", "unit": "µM"},
      {"measurement": "IC50", "setting": "MGC-803 [2]", "value": "> 128", "unit": "µM"},
      {"measurement": "IC50", "setting": "Huh-7", "value": "> 128", "unit": "µM"}
    ]},
    {"smiles": "O=c1[nH]cc(F)c(=O)[nH]1", "note": "[FLUOROURACIL]", "values": [
      {"measurement": "IC50", "setting": "HCT-116 [1]", "value": 11.3, "unit": "µM"},
      {"measurement": "IC50", "setting": "MGC-803 [2]", "value": 25.5, "unit": "µM"},
      {"measurement": "IC50", "setting": "Huh-7", "value": 5.63, "unit": "µM"}
    ]}
  ]
}
